According to PMC10008514 (Chemical communications (Cambridge, England), 2023):
Entries after “also recorded” stand apart in the source; their conditions may differ. Read-outs that look alike come from different tables or passages of the source.

Legend:
hCAII = settings: read-out: Ki hCAII; reported inhibitor; cited from earlier work
[1] = Reaction with L-cysteine methyl ester; format: physicochemical; settings: equimolar 13, 24 h, 10% acetonitrile 90% water, pH 7.4, 1.25 mM
How it was run: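 Test compound and L-cysteine methyl ester were mixed in equimolar amounts at a final concentration of 1.25 mM. The solvent was 10% acetonitrile and 90% water at pH 7.4. The mixture was incubated for 24 h before analysis.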

Reactivity with DTNB = format: physicochemical; settings: compound:DTNB 1:10, incubation 90 min, absorbance 412 nm
[2] = target: human carbonic anhydrase II (hCAII) (Homo sapiens, UniProt P00918); assay: hCAII inhibition assay; format: biochemical
[3] = target: T1, matrix metalloproteinase-2 (MMP-2) (Homo sapiens, UniProt P08253); assay: MMP-2 inhibition assay; format: biochemical
T1 sequence (P08253 110-660): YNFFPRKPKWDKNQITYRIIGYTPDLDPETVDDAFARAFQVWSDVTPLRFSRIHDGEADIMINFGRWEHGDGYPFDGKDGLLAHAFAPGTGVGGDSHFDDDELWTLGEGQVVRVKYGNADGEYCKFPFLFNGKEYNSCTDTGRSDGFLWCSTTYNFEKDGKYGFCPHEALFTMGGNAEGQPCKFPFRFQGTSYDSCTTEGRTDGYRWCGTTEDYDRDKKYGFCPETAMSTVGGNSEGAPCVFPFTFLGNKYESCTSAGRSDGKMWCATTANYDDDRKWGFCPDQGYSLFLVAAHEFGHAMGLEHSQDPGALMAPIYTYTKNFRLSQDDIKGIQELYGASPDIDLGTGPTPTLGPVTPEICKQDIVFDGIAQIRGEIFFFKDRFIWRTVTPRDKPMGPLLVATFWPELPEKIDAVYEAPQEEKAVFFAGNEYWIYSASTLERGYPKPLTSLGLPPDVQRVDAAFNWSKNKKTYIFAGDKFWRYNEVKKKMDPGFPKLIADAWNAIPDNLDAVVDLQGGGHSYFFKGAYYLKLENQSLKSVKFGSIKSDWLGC

| Reactivity with L-cysteine methyl ester (13), disulfide formation by HPLC [1] | IC50 ([2]; read-out: IC50 hCAII, ± 95% confidence interval) [µM] | IC50 hCAII ([2]; ± 95% confidence interval) | IC50 ([3]; read-out: IC50 MMP-2, ± 95% confidence interval) [µM] | IC50 [2] [µM] | IC50 [3] [µM] | SMILES | Ki (hCAII) [µM] | Percent reactivity (conversion) with DTNB (Reactivity with DTNB) |
| --- | --- | --- | --- | --- | --- | --- | --- | --- |
| most stable compounds | > 200 | not active | > 200 |  |  | S=c1[nH]c2ccccc2o1 [Compound 1, benzo[d]oxazole-2-(3H)-thione] | 0.97 | most stable compounds |
| stable in the presence of 13 |  |  |  | 3.42 ± 0.34 | 76.6 ± 4.26 | S=C1Cc2ccccc2N1 [Compound 5, 2-indolinethione] |  |  |
| generate disulfide products with 13 |  |  |  | 19.4 ± 5.15 | > 200 | Oc1ccccc1S [Compound 11, 2-mercaptophenol, reference compound] | 0.63 | essentially quantitative conversion; also recorded: essential quantitative disulfide formation |
|  |  |  |  |  |  | C[C@H](CS)C(=O)N1CCC[C@H]1C(=O)O [Compound 12, captopril] |  | essentially quantitative conversion; also recorded: essential quantitative disulfide formation |
